Entries after “also recorded” stand apart in the source; their conditions may differ. Where a SMILES comes first, the peptide text is derived from it. The star is where a group is joined. Bz = O=C(c1ccccc1)*; NHPh = c1ccc(N*)cc1
What was measured:
Cytotoxicity assay = assay type: cell-based; conditions: human, TZM-GFP cells
Method in brief: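 TZM-GFP cells were plated at 1 × 10^4 cells per well and exposed continuously to increasing concentrations of test compound for 72 h. Viable cells were counted by XTT. CC50 came from a log(inhibitor) vs normalized response, variable-slope fit for each independent assay, then averaged. Runs were in duplicate across at least two independent experiments; mean ± SD.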

HIV-1NL4-3 = assay: Anti-HIV-1 assay in TZM-GFP cells; assay type: cell-based; conditions: for inhibition at 2 µM: Human immunodeficiency virus 1, read-out: Inhibition at 2 μmol/L; for inhibition at 20 µM: Human immunodeficiency virus 1, read-out: Inhibition at 20 μmol/L; for Inhibition at 2 μmol/L: 2 μmol/L compound
Method in brief: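 TZM-GFP cells seeded at 1 × 10^4 per well; after 24 h, medium replaced with test compound at 20 μmol/L, with actives retested at 2 μmol/L. HIV-1NL4-3 (HEK 293FT-transfection stock, MT2-propagated, PEG-concentrated) added at MOI 1 24 h later. After 48 h, GFP-positive cells counted by imaging; inhibition relative to DMSO controls. Duplicates, at least two independent experiments.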

| SMILES | CC50 at 72 h (Cytotoxicity assay) [µM] | antiviral activity against HIV-1 (in words) (HIV-1NL4-3; HIV-1 in TZM-GFP cells) | inhibition at 2 µM (HIV-1NL4-3) [%] | inhibition at 20 µM (HIV-1NL4-3) [%] | Inhibition at 2 μmol/L (HIV-1NL4-3; HIV-1 in TZM-GFP cells) | Inhibition at 20 μmol/L (HIV-1NL4-3; 20 μmol/L compound, HIV-1 in TZM-GFP cells) |
| --- | --- | --- | --- | --- | --- | --- |
| CN(C(=O)[C@H](Cc1ccccc1)NC(=O)CC1NC(=O)NC1=O)c1ccccc1 (stereo partly drawn) [Compound 2, (2S)-2-(2-(2,5-Dioxoimidazolidin-4-yl)acetamido)-N-methyl-N,3-diphenylpropanamide] | > 50 | completely inactive |  |  |  |  |
| Cc1ccc(N(C)C(=O)[C@H](Cc2ccccc2)NC(=O)CC2NC(=O)NC2=O)cc1 (stereo partly drawn) [Compound 3, (2S)-2-(2-(2,5-Dioxoimidazolidin-4-yl)acetamido)-N-methyl-3-phenyl-N-(p-tolyl)propanamide] | > 50 |  | 2 | 62 |  |  |
| CN(C(=O)[C@H](Cc1ccccc1)NC(=O)CC1NC(=O)NC1=O)c1ccc(Cl)cc1 (stereo partly drawn) [Compound 4, (2S)-N-(4-Chlorophenyl)-2-(2-(2,5-dioxoimidazolidin-4-yl)acetamido)-N-methyl-3-phenylpropanamide] | > 50 |  | 17 | 96 | inhibited HIV-1 weakly | almost completely |
| CN(C(=O)[C@H](Cc1ccccc1)NC(=O)CC1NC(=O)NC1=O)c1cccc(Cl)c1 (stereo partly drawn) [Compound 5, (2S)-N-(3-Chlorophenyl)-2-(2-(2,5-dioxoimidazolidin-4-yl)acetamido)-N-methyl-3-phenylpropanamide] | > 50 |  |  |  |  |  |
| CN(C(=O)[C@H](Cc1ccccc1)NC(=O)CC1NC(=O)NC1=O)c1ccc(F)cc1 (stereo partly drawn) [Compound 6, (2S)-2-(2-(2,5-Dioxoimidazolidin-4-yl)acetamido)-N-(4-fluorophenyl)-N-methyl-3-phenylpropanamide] | > 50 |  |  |  |  |  |
| CN(C(=O)[C@H](Cc1ccccc1)NC(=O)CC1NC(=O)NC1=O)c1cccc(F)c1 (stereo partly drawn) [Compound 7, (2S)-2-(2-(2,5-Dioxoimidazolidin-4-yl)acetamido)-N-(3-fluorophenyl)-N-methyl-3-phenylpropanamide] | > 50 |  |  |  |  |  |
| Cc1cn(CC(=O)N[C@@H](Cc2ccccc2)C(=O)N(C)c2ccccc2)c(=O)[nH]c1=O [Compound 8, (S)-N-Methyl-2-(2-(5-methyl-2,4-dioxo-3,4-dihydropyrimidin-1(2H)-yl)acetamido)-N,3-diphenylpropanamide] | > 50 |  | 35 | 95 | exhibited inhibition |  |
| Cc1ccc(N(C)C(=O)[C@H](Cc2ccccc2)NC(=O)Cn2cc(C)c(=O)[nH]c2=O)cc1 [Compound 9, (S)-N-Methyl-2-(2-(5-methyl-2,4-dioxo-3,4-dihydropyrimidin-1(2H)-yl)acetamido)-3-phenyl-N-(p-tolyl)propanamide] | > 50 |  | 7 | 85 |  |  |
| Cc1cn(CC(=O)N[C@@H](Cc2ccccc2)C(=O)N(C)c2cccc(Cl)c2)c(=O)[nH]c1=O [Compound 11, (S)-N-(3-Chlorophenyl)-N-methyl-2-(2-(5-methyl-2,4-dioxo-3,4-dihydropyrimidin-1(2H)-yl)acetamido)-3-phenylpropanamide] | > 50 |  | 37 | 95 | exhibited inhibition |  |
| Cc1cn(CC(=O)N[C@@H](Cc2ccccc2)C(=O)N(C)c2ccc(F)cc2)c(=O)[nH]c1=O [Compound 12, (S)-N-(4-Fluorophenyl)-N-methyl-2-(2-(5-methyl-2,4-dioxo-3,4-dihydropyrimidin-1(2H)-yl)acetamido)-3-phenylpropanamide] | > 50 |  | 6 | 94 |  |  |
| Cc1cn(CC(=O)N[C@@H](Cc2ccccc2)C(=O)N(C)c2cccc(F)c2)c(=O)[nH]c1=O [Compound 13, (S)-N-(3-Fluorophenyl)-N-methyl-2-(2-(5-methyl-2,4-dioxo-3,4-dihydropyrimidin-1(2H)-yl)acetamido)-3-phenylpropanamide] | > 50 |  | 0 | 74 |  |  |
| Cc1cn(CC(=O)N[C@@H](Cc2ccccc2)C(=O)N(C)c2cccc(Br)c2)c(=O)[nH]c1=O [Compound 14, (S)-N-(3-Bromophenyl)-N-methyl-2-(2-(5-methyl-2,4-dioxo-3,4-dihydropyrimidin-1(2H)-yl)acetamido)-3-phenylpropanamide] | > 50 |  | 22 | 100 | exhibited inhibition |  |
| Cc1cn(CC(=O)N[C@@H](Cc2ccccc2)C(=O)N(C)c2cccc(C(F)(F)F)c2)c(=O)[nH]c1=O [Compound 15, (S)-N-Methyl-2-(2-(5-methyl-2,4-dioxo-3,4-dihydropyrimidin-1(2H)-yl)acetamido)-3-phenyl-N-(3-(trifluoromethyl)phenyl)propanamide] | > 50 |  | 28 | 95 | exhibited inhibition |  |
| Cc1cn(CC(=O)N[C@@H](C(=O)N(C)c2ccccc2)c2ccccc2)c(=O)[nH]c1=O [Compound 16, (R)-N-Methyl-2-(2-(5-methyl-2,4-dioxo-3,4-dihydropyrimidin-1(2H)-yl)acetamido)-N,2-diphenylacetamide] | > 50 | did not inhibit HIV-1 |  |  |  |  |
| CN(C(=O)[C@H](Cc1ccccc1)NC(=O)c1c[nH]c(=O)[nH]c1=O)c1ccccc1 [Compound 17, (S)-N-(1-(Methyl(phenyl)amino)-1-oxo-3-phenylpropan-2-yl)-2,4-dioxo-1,2,3,4-tetrahydropyrimidine-5-carboxamide] | > 50 | lack of antiviral activity; also recorded: completely inactive |  |  |  |  |
| CN(C(=O)[C@H](Cc1ccccc1)NC(=O)CNC(=O)c1ccccc1)c1cccc(Cl)c1 [Compound 21, (S)-N-(2-((1-((3-Chlorophenyl)(methyl)amino)-1-oxo-3-phenylpropan-2-yl)amino)-2-oxoethyl)benzamide] | > 50 |  | 40 | 95 |  |  |
| CN(C(=O)[C@H](Cc1ccccc1)NC(=O)CNC(=O)c1ccccc1)c1ccc(F)cc1 [Compound 22, (S)-N-(2-((1-((4-Fluorophenyl)(methyl)amino)-1-oxo-3-phenylpropan-2-yl)amino)-2-oxoethyl)benzamide] | > 50 |  | 12 | 97 |  |  |
| CN(C(=O)[C@H](Cc1ccccc1)NC(=O)CNC(=O)c1ccccc1)c1cccc(Br)c1 [Compound 24, (S)-N-(2-((1-((3-Bromophenyl)(methyl)amino)-1-oxo-3-phenylpropan-2-yl)amino)-2-oxoethyl)benzamide] | > 50 |  | 38 | 97 |  |  |
| CN(C(=O)[C@H](Cc1ccccc1)NC(=O)CNC(=O)c1ccccc1)c1cccc(C(F)(F)F)c1 [Compound 25, (S)-N-(2-((1-(Methyl(3-(trifluoromethyl)phenyl)amino)-1-oxo-3-phenylpropan-2-yl)amino)-2-oxoethyl)benzamide] | > 50 |  | 19 | 89 |  |  |
| O=C(CNC(=O)c1ccccc1)N[C@@H](Cc1ccccc1)C(=O)N1CCC[C@H]1C(=O)Nc1ccccc1 [Compound 27, (S)-1-(Benzoylglycyl-L-phenylalanyl)-N-phenylpyrrolidine-2-carboxamide] (Bz-Gly-Phe-Pro-NHPh) | > 50 |  |  |  |  |  |

Reference: paper PMC7982424 (Acta Pharmaceutica Sinica. B, 2020)
